We go through 23 molecules from ChEMBL document CHEMBL1133588 (J Med Chem, 2000).

Common to all, as to type: tissue-based
Assay [1] concerns the target Sodium-dependent dopamine transporter (Rattus norvegicus, UniProt P23977). In words: Displacement of [3H]WIN-35428 from the dopamine transporter in rat caudate putamen. A digest of the protocol: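 Male Sprague-Dawley rat caudate putamen, fresh washed membranes in Krebs-HEPES pH 7.4, 0.5% w/v. Filtration on BSA-soaked GF/B filters. Three experiments in triplicate; Ki from nonlinear least-squares fitting of pooled replicates.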
(Displacement assays read how much labelled ligand stays bound in the presence of the test substance.)

The target in assay [2] is T1, Muscarinic acetylcholine receptor M1 (Rattus norvegicus, UniProt P08482).
T1 sequence (P08482 whole entry): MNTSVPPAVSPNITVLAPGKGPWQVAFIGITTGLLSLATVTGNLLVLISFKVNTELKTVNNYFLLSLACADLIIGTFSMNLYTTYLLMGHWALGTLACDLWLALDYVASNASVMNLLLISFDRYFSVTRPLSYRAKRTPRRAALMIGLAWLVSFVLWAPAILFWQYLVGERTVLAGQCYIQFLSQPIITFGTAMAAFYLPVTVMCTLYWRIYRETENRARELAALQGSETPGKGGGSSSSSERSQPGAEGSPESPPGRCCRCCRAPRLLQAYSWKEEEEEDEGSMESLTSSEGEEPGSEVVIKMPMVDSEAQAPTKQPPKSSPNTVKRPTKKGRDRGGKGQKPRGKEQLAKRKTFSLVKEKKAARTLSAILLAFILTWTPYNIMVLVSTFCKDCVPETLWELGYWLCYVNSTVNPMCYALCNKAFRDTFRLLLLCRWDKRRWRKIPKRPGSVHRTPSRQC
In words: Binding affinity at Muscarinic acetylcholine receptor M1 in Rat brain homogenate by [3H]pirenzepine displacement.

The target of assay [3] is T1, Muscarinic acetylcholine receptor M1. Nature of the assay: Compound is tested for displacement of [3H]pirenzepine at […] in Rat brain homogenate. A digest of the protocol: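 Whole rat brain minus cerebellum, homogenised in 10 mM Tris-HCl/320 mM sucrose pH 7.4; 10000g pellet. Binding in 10 mM Tris-HCl with 5 mM MgCl2, […], [3H]pirenzepine 3 nM final, 1 h at 37 °C. Competitor 0.01 nM–100 µM. Filtration through PEI-soaked GF/B filters. At least three experiments in triplicate; Ki from nonlinear curve fitting.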

Sodium-dependent dopamine transporter, sequence (P23977 whole entry): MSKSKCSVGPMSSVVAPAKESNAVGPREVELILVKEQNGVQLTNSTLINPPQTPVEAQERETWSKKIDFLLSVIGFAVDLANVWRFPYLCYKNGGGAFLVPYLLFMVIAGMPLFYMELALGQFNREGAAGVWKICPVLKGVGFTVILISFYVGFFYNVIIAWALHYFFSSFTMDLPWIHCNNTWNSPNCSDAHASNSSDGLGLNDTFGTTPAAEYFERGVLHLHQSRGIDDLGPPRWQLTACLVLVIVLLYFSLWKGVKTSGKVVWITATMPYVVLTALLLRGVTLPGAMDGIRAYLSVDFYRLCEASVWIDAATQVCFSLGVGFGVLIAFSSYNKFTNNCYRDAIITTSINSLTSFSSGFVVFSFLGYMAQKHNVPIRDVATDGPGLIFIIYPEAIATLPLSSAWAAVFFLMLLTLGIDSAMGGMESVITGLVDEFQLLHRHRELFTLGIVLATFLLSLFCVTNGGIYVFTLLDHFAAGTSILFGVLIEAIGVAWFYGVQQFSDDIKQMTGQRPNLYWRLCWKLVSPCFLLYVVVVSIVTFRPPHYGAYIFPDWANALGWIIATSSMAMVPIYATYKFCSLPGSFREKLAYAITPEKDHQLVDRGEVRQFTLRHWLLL

Turning to `C=CCCN1C2CCC1CC(OC(c1ccc(F)cc1)c1ccc(F)cc1)C2` (stereo not given), the Ki in assay [1] amounted to 31.9 nM; in assay [2], 278 nM.
In turn, `Fc1ccc(C(OC2CC3CCC(C2)N3Cc2ccccc2)c2ccc(F)cc2)cc1` (stereo not given) yielded a Ki in assay [3] of 1030 nM.
As to `C[C@@H](CN1C2CCC1CC(OC(c1ccc(F)cc1)c1ccc(F)cc1)C2)c1ccccc1` (stereo not given in full), the figures for the Ki in assay [1] and in assay [2] were 477 nM and 392 nM, respectively.
For the molecule `O=[N+]([O-])c1ccc(-c2ccc(COCCN3C4CCC3CC(OC(c3ccc(F)cc3)c3ccc(F)cc3)C4)cc2)cc1` (stereo not given), the Ki in assay [3] amounted to 460 nM.
With `Fc1ccc(C(OC2CC3CCC(C2)N3Cc2cccc3ccccc23)c2ccc(F)cc2)cc1` (stereo not given), the values for the Ki in assay [1] and in assay [2] were 367 nM and 1790 nM, respectively.
For the molecule `CCCCN1C2CCC1CC(OC(c1ccc(F)cc1)c1ccc(F)cc1)C2` (stereo not given), the Ki in assay [2] turned out to be 399 nM.
Regarding `CC(C)[C@@H](N)CN1C2CCC1CC(OC(c1ccc(F)cc1)c1ccc(F)cc1)C2` (stereo not given in full), the Ki amounted to 56.4 nM in assay [1] and 2180 nM in assay [2].
`O=[N+]([O-])c1ccc(CCCCN2[C@@H]3CC[C@H]2C[C@@H](OC(c2ccc(F)cc2)c2ccc(F)cc2)C3)cc1` returned a Ki in assay [2] of 299 nM.
As for `Fc1ccc(C(OC2CC3CCC(C2)N3C/C=C/c2ccccc2)c2ccc(F)cc2)cc1` (stereo not given), the Ki amounted to 86.4 nM in assay [1] and 401 nM in assay [3].
Take `Fc1ccc(CCCN2C3CCC2CC(OC(c2ccc(F)cc2)c2ccc(F)cc2)C3)cc1` (stereo not given): the Ki in assay [3] was 686 nM.
As for `CC[C@H](CN1C2CCC1CC(OC(c1ccc(F)cc1)c1ccc(F)cc1)C2)c1ccccc1` (stereo not given in full), the Ki is 228 nM in assay [1] and 2360 nM in assay [2].
Consider `Nc1ccc(CCCCN2[C@@H]3CC[C@H]2C[C@@H](OC(c2ccc(F)cc2)c2ccc(F)cc2)C3)cc1`, for which the Ki in assay [2] was found to be 134 nM.
For the molecule `Fc1ccc(C(OC2CC3CCC(C2)N3CC2CC2)c2ccc(F)cc2)cc1` (stereo not given), the Ki in assay [3] turned out to be 257 nM.
The same measure, in the same setting: the figure for `Fc1ccc(CN2C3CCC2CC(OC(c2ccc(F)cc2)c2ccc(F)cc2)C3)cc1` (stereo not given) is 1540 nM.
Regarding `CC[C@@H](CN1C2CCC1CC(OC(c1ccc(F)cc1)c1ccc(F)cc1)C2)c1ccccc1` (stereo not given in full), the Ki came out at 400 nM in assay [1] and 1440 nM in assay [2].
Take `C=CCN1C2CCC1CC(OC(c1ccc(F)cc1)c1ccc(F)cc1)C2` (stereo not given): the Ki in assay [2] amounted to 177 nM.
Take `Fc1ccc(C(OC2CC3CCC(C2)N3Cc2ccc(Cl)c(Cl)c2)c2ccc(F)cc2)cc1` (stereo not given): the figures for the Ki in assay [1] and in assay [2] were 392 nM and 3880 nM, respectively.
On the same counts, the results for `CC(C)[C@H](N)CN1C2CCC1CC(OC(c1ccc(F)cc1)c1ccc(F)cc1)C2` (stereo not given in full) are 29.5 nM and 4020 nM.
On to `Fc1ccc(C(OC2CC3CCC(C2)N3CCCc2ccccc2)c2ccc(F)cc2)cc1` (stereo not given), for which, in assay [3], the Ki was 312 nM.
As to `Fc1ccc(C(O[C@H]2C[C@H]3CC[C@@H](C2)N3CCc2c[nH]c3ccccc23)c2ccc(F)cc2)cc1`, the Ki in assay [1] was found to be 44.6 nM; in assay [3], 3280 nM.
For `NCCN1[C@@H]2CC[C@H]1C[C@@H](OC(c1ccc(F)cc1)c1ccc(F)cc1)C2`, the Ki in assay [1] came out at 13.9 nM; in assay [2], 1250 nM.
On the same counts, the results for `C[C@H](CN1C2CCC1CC(OC(c1ccc(F)cc1)c1ccc(F)cc1)C2)c1ccccc1` (stereo not given in full) are 301 nM and 1900 nM.
`Fc1ccc(C(OC2CC3CCC(C2)N3)c2ccc(F)cc2)cc1` (stereo not given) registered a Ki in assay [2] of 203 nM.

Broadly, the Ki is a measure of affinity in units of concentration, obtained from inhibition or displacement. Read a high Ki as lower affinity.
